In the library only some 2.5% were active in any assay of this set; here they are far more common.
JMJD2C inh: inhibitors of human GASC-1 (JMJD2C) demethylase; GST-JMJD2C(1-420) H3K9me3 demethylation, DELFIA europium; hit rate 0.069% among 330,000; AID 2099; inhibition, % at 2.35 µM; Q9H3R0;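 active = more than half of a compound's replicate wells show inhibition beyond 50%, single wells judged on their own value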;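 also: signal counts dimethyl H3K9 product captured on neutravidin plate; 0% = median of DMSO wells and 100% = 0.3 times that DMSO median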
proKLK7 act: activators of human kallikrein-7 zymogen. P49862. purified proKLK7, EDANS-DABCYL substrate fluorescence; 100% is mature enzyme control, 0% vehicle. activation, % at 7 µM. hit rate 0.9% among 370,000. AID 652039;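 active = activation above the mean of all tested compounds plus 3 SD, computed per campaign excluding outliers beyond control limits, cut at about 13% in these data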
NR2E3 ag-1: NR2E3 (human) agonism; GST-NR2E3/biotin-RetCOR TR-FRET, 1536-well; inhibition of corepressor binding, % at 4.78 µM; Q9Y5X4; hit rate 0.12% among 320,000;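 active = percent inhibition above the cutoff of mean plus 3 SD of all tested compounds, set per screening campaign, cut at about 20% in these data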;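 also: 0% = DMSO wells and 100% = biotin wells as full block of FRET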
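Test system – NR2E3–RetCOR corepressor complex · Quantity – NR2E3 fusion 1.35 nM · Buffer or medium – Tris pH 7.5 · Incubation – Compound–protein incubation for 5 h at 4 °C · Technique – TR-FRET, Eu(K)-anti-GST donor, streptavidin-D2 acceptor, ex 340, em 617/671 nm · Evaluation – percent inhibition of 671/617 nm emission ratio versus biotin and DMSO controls · Plate – 1536-well format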
ADAM10 inh: ADAM10 inhibition, QFRET primary screen. O14672. AID 720582. recombinant ADAM10, EDANS/DABCYL FRET peptide cleavage, 3 h. hit rate 0.62% among 370,000. inhibition, % at 7 µM;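 active = inhibition above a per-campaign cutoff equal to the mean of compounds falling between control-based bounds plus 3 SD, cut at about 20% in these data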;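 also: 0% = DMSO wells while the 100% control is not disclosed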
NR2E3 ag-2: agonists of human NR2E3 nuclear receptor; Q9Y5X4; inhibition of corepressor binding, % at 3.98 µM; AID 602229; hit rate 0.35% among 360,000; CHO-S Gal4-NCOR/VP16-NR2E3 two-hybrid, luciferase;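 active = inhibition above the mean of all tested compounds plus 3 SD, cut at about 70% in these data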;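 also: 0% = DMSO with NR2E3 transfected cells and 100% = cells lacking NR2E3 construct; higher means lower luciferase signal from less NR2E3 corepressor binding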
ADAM17 inh: inhibitors of human ADAM17; P78536; recombinant ADAM17, EDANS/DABCYL FRET peptide cleavage; inhibition, % at 6.95 µM; hit rate 0.83% among 370,000;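 active = inhibition above the mean of compounds lying between control limits plus 3 SD, set per campaign, cut at about 8.5% in these data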;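 also: 0% = DMSO-only wells as the low control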
Target sequence (P78536 215-824 limits assumed): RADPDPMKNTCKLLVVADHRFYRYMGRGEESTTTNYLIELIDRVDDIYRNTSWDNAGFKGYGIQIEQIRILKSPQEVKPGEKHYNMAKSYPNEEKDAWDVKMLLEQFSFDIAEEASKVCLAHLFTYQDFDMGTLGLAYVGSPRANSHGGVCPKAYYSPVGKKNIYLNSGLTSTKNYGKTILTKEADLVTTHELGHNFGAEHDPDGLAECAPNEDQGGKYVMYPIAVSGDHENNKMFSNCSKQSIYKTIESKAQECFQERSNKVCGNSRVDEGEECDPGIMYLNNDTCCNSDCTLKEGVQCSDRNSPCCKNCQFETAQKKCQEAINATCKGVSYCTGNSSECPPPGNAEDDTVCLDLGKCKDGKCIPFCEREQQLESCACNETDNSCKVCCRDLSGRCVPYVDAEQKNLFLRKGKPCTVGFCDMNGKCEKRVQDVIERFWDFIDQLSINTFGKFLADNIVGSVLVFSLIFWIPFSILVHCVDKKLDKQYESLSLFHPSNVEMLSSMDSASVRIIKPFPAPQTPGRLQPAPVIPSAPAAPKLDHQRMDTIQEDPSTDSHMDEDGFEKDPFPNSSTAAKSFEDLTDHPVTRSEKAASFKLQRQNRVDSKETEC
ADAM10 ctr: ADAM10 inhibition, counter-screen for ADAM17 exosite hits. shares compounds with ADAM17 inh. recombinant ADAM10, EDANS/DABCYL FRET peptide cleavage, 3 h. inhibition, % at 6.95 µM. hit rate 47% among 2,900. AID 743256;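 active = mean inhibition over the triplicate runs exceeds the activity threshold set in the earlier primary screen, cut at about 20% in these data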;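 also: 0% = DMSO wells and 100% = marimastat wells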
ADAM17 confirm: human ADAM17 inhibition, confirmation; shares compounds with ADAM17 inh; recombinant ADAM17, EDANS/DABCYL QFRET peptide cleavage; inhibition, % at 6.95 µM; hit rate 65% among 2,900; AID 743257;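 active = mean inhibition across replicates above the hit cutoff set in the primary screen, cut at about 8.5% in these data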;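 also: 0% = DMSO wells and 100% = marimastat wells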
Starred values were filed as active, the others as inactive.

For CC(C)(C)NS(=O)(=O)c1ccc(CCC(=O)Nc2cc(Cl)ccc2Oc2ccccc2)cc1 the results were JMJD2C inh -11, proKLK7 act 0, NR2E3 ag-1 0, ADAM10 inh 19, NR2E3 ag-2 46, ADAM17 inh 9.7*, ADAM10 ctr 33* and ADAM17 confirm 19*.
COc1cc(NC(=O)COC(=O)Cc2ccc(-c3ccccc3)cc2)cc(OC)c1 was read as JMJD2C inh 8, proKLK7 act 0, NR2E3 ag-1 3, ADAM10 inh 17, NR2E3 ag-2 -5, ADAM17 inh 11*, ADAM10 ctr 23* and ADAM17 confirm 12*.
Screening Nc1ncnc2c1ncn2[C@@H]1O[C@H](CNCc2ccc(-c3cc(C(F)(F)F)ccc3Cl)o2)[C@@H](O)[C@H]1O returned proKLK7 act 0, ADAM10 inh 6, NR2E3 ag-2 -1, ADAM17 inh 10*, ADAM10 ctr -5 and ADAM17 confirm 2.
`CCCCOc1ccc(NC(=O)CN2CCN(Cc3ccccc3)CC2)cc1` gave JMJD2C inh -5, proKLK7 act 0, NR2E3 ag-1 0, ADAM10 inh 14, NR2E3 ag-2 -1, ADAM17 inh 8.8*, ADAM10 ctr -2 and ADAM17 confirm 4.
Screening CC(=O)Nc1cc2c(cc1NC(=O)Cn1nc(-c3ccccc3)ccc1=O)OCCO2 returned JMJD2C inh 39, proKLK7 act 0, NR2E3 ag-1 3, ADAM10 inh 6, NR2E3 ag-2 -19 and ADAM17 inh 1.
For Cc1c(C)c2c(OCC(=O)NCC(O)c3ccccc3)cc3c(c2oc1=O)CCC(C)(C)O3 (stereo not drawn) the results were JMJD2C inh 0, proKLK7 act -2, NR2E3 ag-1 1, ADAM10 inh -225, NR2E3 ag-2 -28 and ADAM17 inh -53.
COC(=O)c1cc2c(c3c4cc(F)ccc4n(S(=O)(=O)c4ccccc4)c13)C(=O)N(Cc1ccc(N(C)C)cc1)C2 was read as proKLK7 act -1, ADAM10 inh -8 and ADAM17 inh 1.
O=[N+]([O-])c1ccc(C2=NN(CCO)C(=Nc3ccc(OC(F)(F)F)cc3)SC2)cc1 was read as JMJD2C inh 12, proKLK7 act 0, NR2E3 ag-1 1, ADAM10 inh 12, NR2E3 ag-2 27, ADAM17 inh 12*, ADAM10 ctr 32* and ADAM17 confirm 18*.
For O=C(NCCCN1CCOCC1)c1ccc2c(c1)N(Cc1ccc(F)cc1)CCS2 the results were JMJD2C inh 3, proKLK7 act -12, NR2E3 ag-1 2, ADAM10 inh inactive, NR2E3 ag-2 -47 and ADAM17 inh inactive.
Cc1cccc(CSCCNC(=O)c2ccc(N(C)S(=O)(=O)c3ccccc3)cc2)c1 was read as JMJD2C inh 18, proKLK7 act 0, NR2E3 ag-1 1, ADAM10 inh 19, NR2E3 ag-2 12, ADAM17 inh 11*, ADAM10 ctr 23* and ADAM17 confirm 12*.
For O=C(O)c1ccc2c(c1)C(=O)/C(=C/c1ccccc1)C2=O the results were JMJD2C inh -5, proKLK7 act -1, NR2E3 ag-1 5, ADAM10 inh -4, NR2E3 ag-2 -16 and ADAM17 inh 0.
Cc1ccc(NC(=O)c2ccccc2OCC(=O)Nc2ccccc2F)cc1S(=O)(=O)N(C)C was read as proKLK7 act 0, NR2E3 ag-1 -5, ADAM10 inh 4, NR2E3 ag-2 -19, ADAM17 inh 11*, ADAM10 ctr 42* and ADAM17 confirm 25*.
For C[C@@H]1CN([C@@H](C)CO)C(=O)CCCn2nncc2CO[C@@H]1CN(C)S(=O)(=O)c1ccc(C#N)cc1 the results were proKLK7 act -1, ADAM10 inh 9, NR2E3 ag-2 5, ADAM17 inh 9.5*, ADAM10 ctr 13 and ADAM17 confirm 9.5*.
For COC(=O)[C@]12C[C@H](CC(=O)NCCc3ccccc3OC)C(=O)N(Cc3ccc4c(c3)OCO4)C1=C[C@H](C(C)C)O[C@@H]2C1CC1 the results were proKLK7 act 1, ADAM10 inh 3 and ADAM17 inh 4.
CCOc1ccc(N=C2SC(C(=O)Nc3ccccc3C#N)C(N)=C2C(=O)Nc2ccc(Cl)cc2)cc1 (stereo not drawn) was read as JMJD2C inh 4, proKLK7 act -1, NR2E3 ag-1 5, ADAM10 inh 16, NR2E3 ag-2 2, ADAM17 inh 9.4*, ADAM10 ctr 21* and ADAM17 confirm 16*.
`CCCOc1ccc(-c2nc(CSCC(=O)NC3CC3)c(C)o2)cc1` gave ADAM10 inh -4 and ADAM17 inh -1.
`CN(C)CCNC(=O)c1ccc2c(=O)n(Cc3ccc(Cl)cc3)c(=S)[nH]c2c1` gave JMJD2C inh 0, proKLK7 act -1, NR2E3 ag-1 -2, ADAM10 inh 16, NR2E3 ag-2 -26, ADAM17 inh 9.1*, ADAM10 ctr -9 and ADAM17 confirm 2.
Screening Cc1[nH]c2ccccc2c1/C=N\NC(=O)CNc1ccc2c(c1)OCO2 returned JMJD2C inh 4, proKLK7 act 0, NR2E3 ag-1 0, ADAM10 inh 7, NR2E3 ag-2 2, ADAM17 inh 13*, ADAM10 ctr -2 and ADAM17 confirm 7.
For Cc1ccc(Cn2ccc(=O)c(OCc3c(Cl)cccc3Cl)c2C)cc1 the results were JMJD2C inh 3, proKLK7 act 0, NR2E3 ag-1 1, ADAM10 inh 17, NR2E3 ag-2 -22, ADAM17 inh 11*, ADAM10 ctr 15 and ADAM17 confirm 10*.

Source: PubChem BioAssay
